SMILES strings stand for the structures. Values after ≈ are worked out from the molar mass of the structure shown.

The first assay has as its target T1, Enoyl-[acyl-carrier-protein] reductase [NADH] (Mycobacterium tuberculosis) (UniProt P9WGR1).
T1 sequence (whole entry): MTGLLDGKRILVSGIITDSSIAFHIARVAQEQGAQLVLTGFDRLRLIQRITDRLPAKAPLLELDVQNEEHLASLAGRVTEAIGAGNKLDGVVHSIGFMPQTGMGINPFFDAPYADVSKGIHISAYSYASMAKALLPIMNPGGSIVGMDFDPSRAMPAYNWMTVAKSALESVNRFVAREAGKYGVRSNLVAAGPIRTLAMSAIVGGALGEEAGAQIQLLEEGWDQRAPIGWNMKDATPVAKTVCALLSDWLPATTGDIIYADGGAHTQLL
The assay is described as follows: Inhibition of Mycobacterium tuberculosis InhA expressed in Escherichia coli using trans-2-dodecenoyl-coenzyme-A as substrate at 5 uM. In a few lines: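 Recombinant M. tuberculosis wild-type InhA purified from E. coli. Reaction started by adding InhA (100 nM final) to DD-CoA (50 μM final), NADH (250 μM final) and inhibitor in 30 mM PIPES, 150 mM NaCl, pH 6.8. Percent inhibition taken from initial velocity against a no-inhibitor control. Run in triplicate.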
By inhibition is commonly meant the percentage by which the read-out fell short of the control. High values mean a strong effect, low ones a weak effect. With `O=C1CC(C2c3ccccc3-c3ccccc32)C(=O)N1c1cc(Cl)cc(Cl)c1` (stereo not given), the inhibition worked out at 31%.

Another assay deals with Mycobacterium tuberculosis. Nature of the assay: Antimicrobial activity against Mycobacterium tuberculosis H37Rv by two-fold serial dilution method. Format: functional. An outline of the steps:
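Compounds dissolved in DMSO. Single colony grown in Middlebrook 7H9 with 0.05% Tween 80 and 10% OADC at 37 °C, no shaking, to ~10^8 CFU/mL (OD600 0.8–1.0). Diluted to ~10^7 CFU/mL; 1 μL streaked onto 7H11 agar (0.5% glycerol, 10% OADC) with two-fold serial compound dilutions. MIC is the lowest concentration inhibiting growth. Repeated three times.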
Broadly, the MIC is the lowest concentration that inhibits growth of the organism. The low end stands for a more susceptible organism, the high end for a less susceptible organism. In turn, `CCCCCCCCC(=O)N1C(=O)CC(C2c3ccccc3-c3ccccc32)C1=O` (stereo not given) returned an MIC of 39.7 µM (≈ 16 µg/mL).

For `O=C1CC(C2c3ccccc3-c3ccccc32)C(=O)N1CCc1c[nH]c2ccccc12` (stereo not given), the MIC is > 39.4 µM.

For the compound `O=C(CC(C(=O)O)C1c2ccccc2-c2ccccc21)NNC(=O)c1ccncc1` (stereo not given), the lowest concentration to inhibit growth (MIC) was 10 µM (≈ 4.01 µg/mL).

For the compound `O=C1CC(C2c3ccccc3-c3ccccc32)C(=O)N1C(=O)c1ccc2[nH]ccc2c1` (stereo not given), 39.4 µM (≈ 16 µg/mL) was the least that counted as inhibitory (MIC).

`O=C(Cc1ccccc1)N1C(=O)CC(C2c3ccccc3-c3ccccc32)C1=O` (stereo not given) had an MIC of 41.9 µM (≈ 16 µg/mL).

With `O=C(CC(C(=O)O)C1c2ccccc2-c2ccccc21)NCCc1c[nH]c2ccccc12` (stereo not given), the MIC came to 37.7 µM (≈ 16 µg/mL).

Compound `O=C(CC(C(=O)O)C1c2ccccc2-c2ccccc21)Nc1ccc(F)cc1` (stereo not given) showed an MIC of 42.6 µM (≈ 16 µg/mL).

On to `COc1cc(N2C(=O)CC(C3c4ccccc4-c4ccccc43)C2=O)cc(OC)c1OC` (stereo not given), for which it took 37.3 µM (≈ 16 µg/mL) to inhibit growth (MIC).

As for `COc1cc(CN2C(=O)CC(C3c4ccccc4-c4ccccc43)C2=O)cc(OC)c1` (stereo not given), the MIC was > 38.7 µM.

`O=C(CC(C(=O)O)C1c2ccccc2-c2ccccc21)Nc1cc(Cl)cc(Cl)c1` (stereo not given) returned an MIC of 4.7 µM (≈ 2 µg/mL).

As to `O=C(O)CC(C(=O)O)C1c2ccccc2-c2ccccc21` (stereo not given), the MIC was determined as 28.3 µM (≈ 7.99 µg/mL). This MIC lies about 6-fold higher than the previous one.

Regarding `O=C1CC(C2c3ccccc3-c3ccccc32)C(=O)N1C(=O)c1ccccc1` (racemic), the MIC was found to be 5.4 µM (≈ 1.98 µg/mL).

On to `CCCCCCCCCN1C(=O)CC(C2c3ccccc3-c3ccccc32)C1=O` (stereo not given), for which the MIC was 41.1 µM (≈ 16 µg/mL).

`O=C1CC(C2c3ccccc3-c3ccccc32)C(=O)N1c1cc(Cl)cc(Cl)c1` (stereo not given) yielded an MIC of 19.6 µM (≈ 8 µg/mL).

For the compound `O=C(c1ccc2[nH]ccc2c1)N1CCN(C2c3ccccc3-c3ccccc32)CC1`, the MIC was > 40.7 µM.

With `O=C1CC(C2c3ccccc3-c3ccccc32)C(=O)N1c1ccc(F)cc1` (stereo not given), the MIC is > 44.8 µM.

The compound `O=C1CC(C2c3ccccc3-c3ccccc32)C(=O)N1` (stereo not given) returned an MIC of 30.4 µM (≈ 8 µg/mL).

The compound `O=C1CC(C2c3ccccc3-c3ccccc32)C(=O)N1Cc1ccccc1` (single isomer, unassigned) displayed an MIC of 45.3 µM (≈ 16 µg/mL).

Turning to `O=C(CN1C(=O)CC(C2c3ccccc3-c3ccccc32)C1=O)c1ccccc1` (stereo not given), the MIC is > 41.9 µM.
